# TAAR1 antagonist = human TAAR1 antagonists, primary screen, Fluo-8 calcium fluorescence, CHO RD-HGA16 cells | 1.5% of 360,000 active | Trace amine-associated receptor 1 (Homo sapiens), Q96RJ0 | AID 624466, 2012 | antagonist | inhibition, % at 3 µM;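 active means inhibition above a per-plate cutoff, the mean inhibition of test compounds on that plate plus 3 SD, cut at about 49% in these data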;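 further: 0% = DMSO plus EC80 beta-PEA response and 100% = DMSO alone without agonist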
# Target sequence (Q96RJ0 whole entry, looked up): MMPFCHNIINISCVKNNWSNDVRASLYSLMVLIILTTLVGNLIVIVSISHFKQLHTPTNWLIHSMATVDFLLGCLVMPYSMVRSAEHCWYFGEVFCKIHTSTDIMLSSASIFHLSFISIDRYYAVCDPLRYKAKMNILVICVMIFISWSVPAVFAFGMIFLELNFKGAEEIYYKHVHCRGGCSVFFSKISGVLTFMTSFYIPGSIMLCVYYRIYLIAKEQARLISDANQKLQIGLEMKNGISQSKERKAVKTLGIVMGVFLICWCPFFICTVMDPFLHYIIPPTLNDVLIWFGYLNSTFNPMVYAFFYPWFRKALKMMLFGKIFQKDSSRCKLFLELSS
#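 Test system: RD-HGA16 CHO cells with stable hTAAR1 and Gα16 / Probe or stimulus: EC80 β-phenethylamine stimulus / Times: seeding 17-24 h prior, 75-min 37 °C, 30-min RT dye loading / Detection: Fluo-8 calcium-sensitive fluorescence / Read-out basis: % inhibition scaled between DMSO and EC80 PEA controls / Repeats: singlicate, one well per test compound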
# HCV NS3 hel inh = inhibitors of HCV NS3 helicase, primary screen, biochemical, Cy5 molecular beacon fluorescence; NS3 helicase DNA unwinding; inhibition, % at 10.9 µM; 0.56% of 290,000 active; AID 1800, 2009;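 active means inhibition above the mean of all tested compounds plus 3 SD, set per campaign, cut at about 35% in these data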;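 further: 0% = DMSO wells and 100% = thioflavine S control wells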
#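 System: NS3 helicase fragment of HCV / Schedule: 1 h at 25 °C / Control set: DMSO alone as 0% and 110 µM thioflavine S as 100% / Reagent: Cy5/quencher beacon DNA duplex and ATP to start / Technique: Cy5 fluorescence / Replication: singlicate / Evaluation: % inhibition of end-to-start signal ratio versus controls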
# TAAR1 ag = human TAAR1 agonists, primary screen, Fluo-8 calcium fluorescence, CHO RD-HGA16 cells. AID 624467, 2012. Trace amine-associated receptor 1 (Homo sapiens), Q96RJ0. activation, % at 3 µM. vehicle wells 0%, saturating PEA agonist 100%. 0.99% of 360,000 active;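 active means activation above the mean activation of all test compounds in the run plus 3 SD, cut at about 38% in these data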
#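 Test system: RD-HGA16 (CHO) cells co-expressing Gα16 and hTAAR1; dosing: one-point dosing at 3 µM (nominal); timing: 17-24 h seeding, 75 min 37 °C dye, 30 min RT; signal: kinetic Fluo-8 calcium fluorescence; read-out basis: % activation relative to PEA EC100 response; controls: DMSO and PEA EC100; replicates: n 1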
# rCAG binder = binders of r(CAG) RNA repeats, primary screen, biochemical, fluorescence. r(CAG) RNA repeat, TO-PRO-1 dye displacement fluorescence. inhibition, % at 3 µM. 1.3% of 370,000 active;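 active means inhibition above the plate cutoff, the mean of all test compounds on that plate plus 3 SD, cut at about 35% in these data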;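 further: 0% = DMSO alone and 100% = 100 µM mitoxantrone as full dye displacement; higher means more dye released from RNA so lower well fluorescence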
# core dimer inh = inhibitors of HCV core protein dimerization, primary screen, biochemical, TR-FRET, high-throughput | TR-FRET GST/Flag-core106 dimerization, 1536-well | inhibition, % at 5 µM | 0.33% of 300,000 active;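 active means inhibition above the mean of all tested compounds plus 3 SD, set per screening campaign, cut at about 45% in these data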
#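 System: GST-tagged and Flag-tagged HCV core protein residues 1-106 / Input: core106 proteins, GST 13.5 nM and Flag 17 nM / Buffer or medium: KF-containing HEPES buffer, pH 7.45, DTT, CHAPS, BSA / Probe or stimulus: Eu-anti-GST and XL665-anti-Flag labelled anti-tag antibodies / Schedule: 4 h, 22.5 °C incubation / Technique: TR-FRET 671 and 617 nm emission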
# TAAR1 ag confirm = human TAAR1 agonists, retest of hits, confirmation, Fluo-8 calcium fluorescence, CHO RD-HGA16 cells | shares compounds with TAAR1 ag | scaled: DMSO 0%, maximal phenethylamine 100% | activation, % at 3 µM | 82% of 2,400 active;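 active means activation above a cutoff set at the run's mean compound activation plus 3 SD, cut at about 39% in these data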
# Ga16 nonsel ag = nonselective calcium mobilization agonists, CHO-Ga16 cells, counter-screen for hTAAR1 agonist project, cell-based, fluorescence, CHO-Ga16 parental line; shares compounds with TAAR1 ag; Fluo-8 calcium fluorescence; normalized to maximal ATP response, DMSO zero; activation, % at 3 µM; 50% of 2,400 active;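 active means activation above the run cutoff, the mean activation over all tested wells plus 3 SD, cut at about 12% in these data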;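 further: 0% = DMSO wells and 100% = maximal ATP response on the peak over basal ratio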
# TAAR1 desens = TAAR1 desensitization by agonist hits, confirmation, counter-screen for TAAR1 agonist project, cell-based, fluorescence, tachyphylaxis; CHO RD-HGA16 hTAAR1, Fluo-8 calcium, beta-PEA response inhibition; shares compounds with TAAR1 ag; inhibition, % at 3 µM; AID 651951, 2012; 46% of 2,400 active;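 active means inhibition above the run cutoff, the mean inhibition of all test compounds plus 3 SD, cut at about 49% in these data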;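 further: beta-PEA stimulus applied at its EC80; loss of beta-PEA calcium signal after compound pretreatment read as receptor desensitization; 0% = DMSO with beta-PEA at EC80 and 100% = DMSO alone without agonist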
# Ga16 antag count = inhibition of ATP-evoked calcium response in CHO-Ga16 cells, counter-screen for TAAR1 agonist project, cell-based, fluorescence. shares compounds with TAAR1 ag. CHO-Ga16 ATP-induced calcium, Fluo-8 fluorescence. inhibition, % at 3 µM. 39% of 2,400 active. AID 651952, 2012;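 active means inhibition above the plate's mean compound inhibition plus 3 SD, computed per plate, cut at about 22% in these data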;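 further: 0% = EC80 ATP with DMSO and 100% = DMSO wells without ATP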
# * hit, by the source's call; . = no result shown. Only some compounds are listed: those with a hit (about 3.7% of all), similar ones and a draw of the others.
SMILES,TAAR1 antagonist,HCV NS3 hel inh,TAAR1 ag,rCAG binder,core dimer inh,TAAR1 ag confirm,Ga16 nonsel ag,TAAR1 desens,Ga16 antag count
CCCCc1c(-c2ccccc2OC)ncn1CCc1ccccc1,34.4,.,61.2*,-2.0,.,76.7*,11.5*,66.1*,27.4*
O=C(Nc1ccccc1)N1CCc2ccccc2C1,19.7,7.7,47.8*,-2.6,3.2,54.2*,4.9,13.7,4.7
c1ccc(CCN2CN(CCCN3CCOCC3)c3nc4ccccc4n3C2)cc1,.,6.4,.,3.1,-0.7,.,-0.1,.,10.7
COc1cc(/C=c2\s/c(=C(/C#N)C(=O)N3CCCC3)n(-c3ccccc3)c2=O)ccc1O,76.0*,-0.2,74.8*,4.7,-7.0,33.4,33.9*,63.7*,53.9*
Cc1ccc(-c2cc(C(=O)Nc3ccncc3)c3ccccc3n2)cc1,5.5,.,2.3,5.3,-2.2,.,.,.,.
O=C(Nc1nnc(-c2ccco2)s1)C1CCCCC1,3.6,-1.5,15.8,0.1,2.2,.,.,.,.
Cc1ccc(N2C(=O)C3CCC(C)(C2=O)C3(C)C)cc1 (configuration not stated),10.9,-3.3,0.9,-2.4,4.0,.,.,.,.
Nc1nc2c(ncn2[C@@H]2O[C@H](C(=O)NCCCc3ccccc3)[C@@H](O)[C@H]2O)c(=O)[nH]1,-13.6,.,56.3*,3.2,.,69.0*,-0.8,10.4,6.8
COC[C@H]1O[C@]2(c3ccccc3)CO[C@H]1[C@@H](/C=C/c1ccccc1)C2,.,.,.,0.2,.,.,.,.,.
CCOC(=O)C1=NOC(C(C)=O)(C(=O)NC2CCCC2)C1 (configuration not stated),.,.,.,1.2,.,.,.,.,.
O=C(NCCc1ccccc1)c1ccc(Sc2ccccc2Cl)c([N+](=O)[O-])c1,.,.,.,4.3,.,.,.,.,.
C[C@H]1[C@H](c2ccccc2)Oc2cccc(NCCc3ccccc3)c2S(=O)(=O)N1Cc1cccc(Cl)c1,0.8,.,39.7*,8.8,.,62.0*,8.6,16.8,11.8
O=C(COC(=O)c1ccc(N2CCOCC2)c([N+](=O)[O-])c1)Nc1ccc2c(c1)OCO2,15.8,7.5,3.3,-0.3,-4.3,.,.,.,.
CCOC(=O)c1c(C)[nH]c(C(=O)CN2C(=O)NC(C)(c3ccc(C)cc3)C2=O)c1C (configuration not stated),8.8,.,97.4*,-1.2,3.0,101.6*,49.5*,58.1*,32.6*
COc1ccc(CN(CCN2CCOCC2)C(=O)c2cccc(F)c2)cc1OC,.,.,.,1.1,.,.,.,.,.
O=C(COC(=O)/C=C/c1cccc(F)c1)NC1CCCCCC1,54.5*,.,64.0*,-0.3,.,87.9*,37.9*,72.4*,19.1
c1ccc(C[C@H]2CNCCN2CCCCC2CCCCC2)cc1,21.2,.,52.8*,4.6,-12.1,54.5*,22.1*,46.2,28.8*
CCc1ncn(CCc2ccccc2OC)c1C(C)C,29.1,.,52.8*,5.5,.,63.1*,1.2,34.2,7.5
Cc1sc(NC(=O)C2CCCCC2C(=O)O)c(C(N)=O)c1-c1ccc(C(C)(C)C)cc1 (configuration not stated),45.5,20.0,66.5*,7.3,16.8,43.4*,19.9*,40.5,12.9
CCOC(=O)[C@]12CCC=C1N(Cc1ccc3c(c1)OCO3)C(=O)[C@H](CC(=O)NCCc1ccccc1OC)C2,38.1,.,60.1*,1.8,.,91.0*,2.9,76.2*,-2.2
CCN(CC)c1nc(C)nc2c1nnn2Cc1ccccc1,.,.,.,-1.5,.,.,.,.,.
COc1ccc(C=NCC2OCCc3ccccc32)cc1OC (configuration not stated),.,-0.5,.,2.5,-13.5,.,-0.6,.,6.9
CN1CCN(c2nc(-c3ccccc3)c3cc(Cl)ccc3n2)CC1,-5.7,-53.7,15.3,-5.4,-7.6,.,.,.,.
C=CCN(CC#Cc1ccccc1)CC1CC1,.,.,.,-0.9,.,.,.,.,.
Cc1ccc2c(c1)C1CS(=O)(=O)N(CC(C)C)C(=O)N1C2 (configuration not stated),.,.,.,-1.1,.,.,.,.,.
SMILES,TAAR1 antagonist,HCV NS3 hel inh,TAAR1 ag,rCAG binder,core dimer inh,TAAR1 ag confirm,Ga16 nonsel ag,TAAR1 desens,Ga16 antag count
N#Cc1cc(C(=O)c2cc(F)ccc2O)cn(-c2nccs2)c1=O,67.9*,22.3,104.8*,-66.7,48.0*,90.7*,112.4*,67.2*,74.4*
O=C1/C(=C/c2ccco2)CCc2ccccc21,-7.3,32.5,-1.4,17.5,2.8,.,.,.,.
CCOC(=O)c1ccc(NC(=S)NCCc2ccccc2F)cc1,36.7,-10.8,70.2*,2.5,3.1,88.6*,10.9,86.0*,33.4*
COC(=O)[C@]12C[C@H](CC(=O)NCc3cccc4ccccc34)C(=O)N(Cc3cccc4ccccc34)C1=C[C@H](C1CCCC1)O[C@@H]2C,.,.,.,10.4,.,.,.,.,.
S=C(NCc1ccccc1)NCc1ccc(CNC(=S)NCc2ccccc2)cc1,65.1*,-12.0,55.6*,8.0,-4.5,51.1*,20.1*,62.7*,47.3*
CCc1cc(C(=O)Cc2cnn(-c3ccccc3)c2)c(O)cc1O,62.9*,5.4,48.9*,8.8,-4.7,50.0*,48.2*,80.4*,52.4*
CC(=O)NCCNc1nc(NCc2ccccc2)nc2ccsc12,92.2*,.,90.6*,0.3,.,108.6*,23.4*,101.5*,53.0*
Cc1cc(C(=O)CSc2nc(N)cc(=O)[nH]2)c(C)n1CC1CCCO1 (configuration not stated),-29.0,.,8.5,11.5,.,.,.,.,.
Cc1cccc(NS(=O)(=O)c2ccc(NC(=O)N3CCCCC3)cc2)c1,25.9,0.7,22.4,2.0,5.8,.,.,.,.
CC(CCc1ccc(O)cc1)N(C)CCc1ccccc1 (configuration not stated),6.4,2.6,48.8*,-4.0,0.9,61.1*,5.0,5.4,-6.3
